Results published in ChEMBL document CHEMBL3272253, “Relationship of molecular structure to in vivo scintigraphic distribution patterns of carbon-11 labeled compounds. 3. (11C)Hydantoins” (J Med Chem, 1976).

How the values were obtained:
Format in all cases: ADME, organism-based, Canis lupus familiaris
Conditions in all cases: in vivo; call rule not given here
[1] = tested on: Canis familiaris; experiment: Drug level in iv dosed dog after 5 to 30 mins by gamma-scintillation counting analysis
Outline: (§1)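 Carbon-11-labeled hydantoin, 1–59 mCi of final product, dissolved in 1–1.5% aqueous NaOH and given iv to dogs. Distribution imaged serially for up to 2 hr or more with a scintillation camera fitted with a pinhole collimator (1-cm hyperbolic aperture), with whole-body scintiphotos at about 5 and 30 min. Readout is qualitative to semiquantitative; no coincidence imaging.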

[2] = tested on: Nucleic Acid; experiment: Ratio of drug level in iv dosed dog stomach to temporal muscle after 73 mins by gamma-scintillation counting analysis
Outline: (§2)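 Dogs were dosed iv with 11C-labeled hydantoin. Tissues and fluids were collected at necropsy 73 or 80 min post-dose and counted at fixed geometry in front of a thallium-activated NaI scintillation detector. Values are cpm/g of tissue divided by cpm/g of temporal muscle.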

[3] = tested on: Nucleic Acid; experiment: Ratio of drug level in iv dosed dog cerebrospinal fluid to temporal muscle after 73 mins by gamma-scintillation counting analysis; outline: as §2
[4] = tested on: Nucleic Acid; experiment: Ratio of drug level in iv dosed dog mesenteric fat to temporal muscle after 73 mins by gamma-scintillation counting analysis; outline: as §2
[5] = tested on: Nucleic Acid; experiment: Ratio of drug level in iv dosed dog bile to temporal muscle after 73 mins by gamma-scintillation counting analysis; outline: as §2
[6] = tested on: Nucleic Acid; experiment: Ratio of drug level in iv dosed dog washed heart to temporal muscle after 73 mins by gamma-scintillation counting analysis
Outline: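 [11C]-labeled hydantoin, from carrier-free [11C]HCN, given intravenously to dogs. Heart washed and taken at necropsy 73 min after dosing, along with temporal muscle. Tissues were counted at fixed geometry before a thallium-activated NaI scintillation detector. Value is cpm/g washed heart divided by cpm/g temporal muscle.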

[7] = tested on: Nucleic Acid; experiment: Ratio of drug level in iv dosed dog kidney to temporal muscle after 73 mins by gamma-scintillation counting analysis; outline: as §2
[8] = Drug level in iv dosed dog lung after 5 to 30 mins by gamma-scintillation counting analysis; outline: as §1
[9] = tested on: Nucleic Acid; experiment: Ratio of drug level in iv dosed dog brain to temporal muscle after 73 mins by gamma-scintillation counting analysis; outline: as §2
[10] = tested on: Nucleic Acid; experiment: Ratio of drug level in iv dosed dog blood to temporal muscle after 73 mins by gamma-scintillation counting analysis; outline: as §2
[11] = tested on: Liver; experiment: Drug level in iv dosed dog liver after 5 to 30 mins by gamma-scintillation counting analysis; outline: as §1
[12] = tested on: Nucleic Acid; experiment: Ratio of drug level in iv dosed dog lung to temporal muscle after 73 mins by gamma-scintillation counting analysis; outline: as §2
[13] = tested on: Nucleic Acid; experiment: Ratio of drug level in iv dosed dog spleen to temporal muscle after 73 mins by gamma-scintillation counting analysis; outline: as §2
[14] = tested on: Nucleic Acid; experiment: Ratio of drug level in iv dosed dog urine to temporal muscle after 73 mins by gamma-scintillation counting analysis; outline: as §2
[15] = tested on: Nucleic Acid; experiment: Ratio of drug level in iv dosed dog liver to temporal muscle after 73 mins by gamma-scintillation counting analysis; outline: as §2
[16] = tested on: Nucleic Acid; experiment: Ratio of drug level in iv dosed dog pancreas to temporal muscle after 73 mins by gamma-scintillation counting analysis; outline: as §2
[17] = Drug excretion in iv dosed dog urine after 5 to 30 mins by gamma-scintillation counting analysis; outline: as §1
[18] = Drug level in iv dosed dog kidney after 5 to 30 mins by gamma-scintillation counting analysis; outline: as §1
[19] = tested on: Liver; experiment: Drug level in iv dosed dog liver by gamma-scintillation counting analysis; outline: as §1
[20] = Drug level in iv dosed dog lung by gamma-scintillation counting analysis; outline: as §1
[21] = Drug excretion in iv dosed dog urine by gamma-scintillation counting analysis; outline: as §1
[22] = Drug level in iv dosed dog vein by gamma-scintillation counting analysis; outline: as §1
[23] = Drug level in iv dosed dog kidney by gamma-scintillation counting analysis; outline: as §1
[24] = tested on: Canis familiaris; experiment: Drug level in iv dosed dog by gamma-scintillation counting analysis; outline: as §1
[25] = tested on: Brain; experiment: Drug level in iv dosed dog brain by gamma-scintillation counting analysis; outline: as §1

## CC1(c2ccccc2)NC(=O)N[11C]1=O (configuration not stated)
[1]
  Drug uptake: Active

## CCC1(c2ccccc2)NC(=O)N[11C]1=O (configuration not stated)
[2]
  Ratio: 0.92
[3]
  Ratio: 2.67
[4]
  Ratio: 0.75
[1]
  Drug uptake: Active
[5]
  Ratio: 1.58
[6]
  Ratio: 1
[7]
  Ratio: 1.25
[8]
  Drug uptake: Active
[9]
  Ratio: 1.25
[10]
  Ratio: 1
[11]
  Drug uptake: Active
[12]
  Ratio: 0.75
[13]
  Ratio: 1.25
[14]
  Ratio: 0.67
[15]
  Ratio: 1.33
[16]
  Ratio: 1.67

## CCCC1(c2ccccc2)NC(=O)N[11C]1=O (configuration not stated)
[1]
  Drug uptake: Active

## O=C(O)CCC1(c2ccccc2)NC(=O)N[11C]1=O (configuration not stated)
[17]
  Drug excretion: metabolite_detected
[1]
  Drug uptake: Active
[18]
  Drug uptake: Active

## O=C1N[11C](=O)C2(CCCCC2)N1
[19]
  Drug uptake: Active
[20]
  Drug uptake: Active
[21]
  Drug excretion: metabolite_detected
[22]
  Drug uptake: Active
[23]
  Drug uptake: Active
[24]
  Drug uptake: Active

## O=C1N[11C](=O)C2(CCCCCC2)N1
[19]
  Drug uptake: Active
[25]
  Drug uptake: Active

## O=C1N[11C](=O)C2(CCCCCCC2)N1
[25]
  Drug uptake: Not Active

## O=C1N[11C](=O)C2(N1)c1ccccc1-c1ccccc12
[25]
  Drug uptake: Not Active

## O=C1N[11C](=O)C2(CCCc3ccccc32)N1 (configuration not stated)
[25]
  Drug uptake: Not Active
